Key:
Staphylococcus aureus [1] = assay: Antimicrobial activity against methicillin resistant Staphylococcus aureus COL assessed as bacterial killing by time kill study; assay type: functional, organism-based
Staphylococcus aureus [2] = assay: Antimicrobial activity against methicillin resistant Staphylococcus aureus Newman assessed as bacterial killing by time kill study; assay type: functional, organism-based
Staphylococcus aureus [3] = assay: Antimicrobial activity against methicillin resistant Staphylococcus aureus isolate A20780 I isolated from persistent bacterial infection patient assessed as bacterial killing by time kill study; assay type: functional, organism-based
Staphylococcus aureus [4] = assay: Antimicrobial activity against methicillin resistant Staphylococcus aureus COL assessed as bacterial killing at 64 times MIC after 24 hrs by time kill study relative to baseline; assay type: functional
Summary of the method: (§1)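 Time-kill in Ca/Mg-supplemented BHI. A 0.5 McFarland saline suspension was diluted to about 10^7 CFU/ml with vancomycin in 10-ml cultures, shaken at 35°C. Counts at 0, 1, 2, 4, 6 and 24 h by spiral plating on BHI agar, incubated 24 h at 35°C (48 h for Ia48 and III33). Drug-free growth controls were run. Value is the 24-h log10 CFU/ml change from baseline; runs were duplicate to quadruplicate.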

Staphylococcus aureus [5] = assay: Antimicrobial activity against methicillin resistant Staphylococcus aureus Newman assessed as bacterial killing at 64 times MIC after 24 hrs by time kill study relative to baseline; assay type: functional; summary of the method: as §1
Staphylococcus aureus [6] = assay: Antimicrobial activity against methicillin resistant Staphylococcus aureus isolate A20780 I isolated from persistent bacterial infection patient assessed as bacterial killing at 64 times MIC after 24 hrs by time kill study; assay type: functional; summary of the method: as §1
Staphylococcus aureus [7] = assay: Antimicrobial activity against methicillin resistant Staphylococcus aureus isolate A20780 II with hemin auxotrophism and expressing small-colony-variant phenotype isolated from persistent bacterial infection patient assessed as bacterial killing at 64 times MIC after 24 hrs by time kill study; assay type: functional; summary of the method: as §1
Staphylococcus aureus [8] = assay: Antimicrobial activity against methicillin resistant Staphylococcus aureus Ia48 containing hemB mutation (hemB::ermB) expressing small-colony-variant phenotype assessed as bacterial killing at 64 times MIC after 24 hrs by time kill study; assay type: functional; summary of the method: as §1
Staphylococcus aureus [9] = assay: Antimicrobial activity against methicillin resistant Staphylococcus aureus III33 containing hemB mutation (hemB::ermB) expressing small-colony-variant phenotype assessed as bacterial killing at 64 times MIC after 24 hrs by time kill study; assay type: functional; summary of the method: as §1

SMILES: CN[C@H](CC(C)C)C(=O)N[C@H]1C(=O)N[C@@H](CC(N)=O)C(=O)N[C@H]2C(=O)N[C@H]3C(=O)N[C@H](C(=O)N[C@H](C(=O)O)c4cc(O)cc(O)c4-c4cc3ccc4O)[C@H](O)c3ccc(c(Cl)c3)Oc3cc2cc(c3O[C@@H]2O[C@H](CO)[C@@H](O)[C@H](O)[C@H]2O[C@H]2C[C@](C)(N)[C@H](O)[C@H](C)O2)Oc2ccc(cc2Cl)[C@H]1O [VANCOMYCIN]
- Activity (Staphylococcus aureus [1]): Dose-dependent effect
- Activity (Staphylococcus aureus [2]): Dose-dependent effect
- Activity (Staphylococcus aureus [3]): Dose-dependent effect
- log10CFU/ml (Staphylococcus aureus [4]): 3.99
- log10CFU/ml (Staphylococcus aureus [5]): 4.81
- log10CFU/ml (Staphylococcus aureus [6]): 2.39
- log10CFU/ml (Staphylococcus aureus [7]): 1.78
- log10CFU/ml (Staphylococcus aureus [8]): 1.4
- log10CFU/ml (Staphylococcus aureus [9]): 1.88

Source: ChEMBL document CHEMBL1255317, “Attenuated vancomycin bactericidal activity against Staphylococcus aureus hemB mutants expressing the small-colony-variant phenotype” (2008)
